Compound activity deposited in PubChem by Sanford-Burnham Center for Chemical Genomics.
Hits are enriched below; roughly 0.72% of the tested compounds scored in any of these assays.
hIAP block: human IAP inhibitors, primary screen, biochemical, luminescence, uHTS | Intestinal-type alkaline phosphatase (Homo sapiens), P09923 | purified IAP, CDP-Star luminescence, 30 min | inhibition, % at 10 µM | actives 0.12% (n = 330,000) | AID 2544, 2010;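 active = inhibition reaching a set limit with compound at 10 µM in the primary screen, cut at about 35% in these data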;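 note: plate controls were DMSO wells with enzyme for no effect and no-enzyme buffer wells for full effect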
Target sequence (P09923 whole entry, looked up): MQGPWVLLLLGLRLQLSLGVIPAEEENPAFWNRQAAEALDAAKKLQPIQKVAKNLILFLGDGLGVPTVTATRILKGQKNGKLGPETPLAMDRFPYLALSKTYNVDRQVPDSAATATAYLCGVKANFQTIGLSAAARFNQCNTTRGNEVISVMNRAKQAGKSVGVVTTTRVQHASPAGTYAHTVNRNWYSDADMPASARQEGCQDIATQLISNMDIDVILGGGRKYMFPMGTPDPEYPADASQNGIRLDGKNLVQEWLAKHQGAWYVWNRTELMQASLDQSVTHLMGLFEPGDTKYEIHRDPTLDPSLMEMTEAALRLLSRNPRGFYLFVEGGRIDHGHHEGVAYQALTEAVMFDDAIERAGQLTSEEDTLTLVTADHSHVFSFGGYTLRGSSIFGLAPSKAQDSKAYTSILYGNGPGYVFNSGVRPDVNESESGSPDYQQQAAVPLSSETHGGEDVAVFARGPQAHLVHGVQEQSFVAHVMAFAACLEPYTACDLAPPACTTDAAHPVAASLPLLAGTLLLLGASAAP
hIAP act: human IAP activators, primary screen, biochemical, luminescence, uHTS. Intestinal-type alkaline phosphatase (Homo sapiens), P09923. purified human IAP, CDP-Star luminescence, 30 min; stronger effect = higher value; 1 = vehicle-only enzyme, 0 = enzyme-free background. activation factor at 10 µM. actives 0.16% (n = 330,000). AID 2524, 2010;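 active = activation factor of the enzyme at least 2-fold when tested at 20 µM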
mIAP block: inhibitors of mouse IAP, primary screen, biochemical, luminescence, uHTS. AID 2806, 2010. purified mouse IAP, CDP-Star luminescence, 30 min. inhibition, % at 10 µM. actives 0.2% (n = 330,000);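 active = inhibition of at least 40% at 10 µM in the primary screen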;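 note: plate controls were DMSO with enzyme for no effect and no enzyme wells for full effect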
mIAP act: activators of mouse IAP, primary screen, biochemical, luminescence, uHTS; muIAP, CDP-Star luminescence, 30 min; stronger effect = higher value; 1 = vehicle-only enzyme signal, 0 = enzyme-free wells; intestinal alkaline phosphatase [Mus musculus]; actives 0.24% (n = 330,000); activation factor at 10 µM;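 active = activation factor of at least 2 at 20 µM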
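Assay system: mouse IAP enzyme / Compound: DMSO-dissolved test compounds / Timing: 30 min, room temperature / Measured by: luminescence from enzymatic CDP-Star hydrolysis / Control set: DMSO-only wells, enzyme-free buffer wells as negative control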
bIAP activator: bovine intestinal alkaline phosphatase activators, primary screen, biochemical, bovine IAP, CDP-star luminescence. activation factor at 20 µM. alkaline phosphatase, intestinal [Bos taurus]. actives 0.17% (n = 200,000). purified bovine IAP, 30 min; stronger effect = higher value; fold of DMSO-control signal, blank-subtracted;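 active = activation factor of 2 or more at 20 µM, a signal rise over negative controls twice the positive control's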
bIAP inh: bovine intestinal alkaline phosphatase inhibitors, primary screen, selectivity assay for TNAP inhibitor project, biochemical, bovine IAP, CDP-star luminescence; purified bovine IAP, 30 min; AID 1019, 2008; 190,000 tested, under 10 active; inhibition, % at 20 µM;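 active = over 50% inhibition of intestinal alkaline phosphatase at 20 µM in the single-dose screen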
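test system = bovine IAP enzyme | medium = DEA buffer 100 mM, pH 9.8, with MgCl2 1.0 mM, ZnCl2 0.02 mM | detection = luminescence | dosing = single compound dose of 20 µM, 2% DMSO final | incubation = 30 min reaction at room temperature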
hIAP act confirm: human IAP activators, confirmation, biochemical, luminescence, single concentration, uHTS hits | shares compounds with hIAP act | purified IAP, CDP-Star luminescence, 30 min; stronger effect = lower value | activation (%Activity, negative = activation), % at 8.3 µM | actives 10% (n = 880) | AID 434926, 2010;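 active = at least twofold enzyme activation in any of six single-dose repeats, which the averaged readout prints as negative percent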
Numbers without * were called inactive; x = no result given.

SMILES | hIAP block | hIAP act | mIAP block | mIAP act | bIAP activator | bIAP inh | hIAP act confirm
CSCCC(NS(=O)(=O)c1ccccc1F)C(=O)N1CCCCCC1 (stereo unspecified) | -19.5 | 1.2 | -5.4 | 1.05 | x | x | x
Cc1cc(C)c(S(=O)(=O)N2CCOC2CNC(=O)C(=O)NCCN(C)C)c(C)c1 (stereo unspecified) | -20.1 | 1.2 | 1.7 | 0.983 | x | x | x
COCCCNC(=S)Nc1ccccc1C | 14.4 | 0.856 | 8.0 | 0.92 | 0.9 | 12.7 | x
C/C(=N/NC(=O)c1cc(-c2ccc(Br)s2)[nH]n1)c1ccco1 | -113.9 | 2.14* | 5.3 | 0.947 | 1 | -3.5 | -3.2
Cn1nc(C(=O)NNC(=O)c2ccc(Cl)c(S(N)(=O)=O)c2)c2ccccc2c1=O | -105.4 | 2.05* | 33.0 | 0.67 | x | x | 2.3
CCOc1cc(/C=C2\SC(=S)N(N3CCOCC3)C2=O)ccc1O | 38.8* | 0.612 | 37.8 | 0.622 | x | x | -33.0
CCCC(C(=O)NCCC(C)C)N(Cc1ccccc1)C(=O)c1snc(C(N)=O)c1N (stereo unspecified) | -1.2 | 1.01 | -3.1 | 1.03 | x | x | x
Cc1ccc(NC(=O)C2CCCN(S(=O)(=O)c3cccnc3)C2)c(C)c1 (stereo unspecified) | -4.4 | 1.04 | 6.6 | 0.934 | x | x | x
CCOC(=O)C1CCN(S(=O)(=O)c2ccc(Cl)s2)CC1 | 17.9 | 0.821 | 6.0 | 0.94 | x | x | x
C/C(CC(=O)Nc1ccc2ccccc2c1)=N\NC(=O)c1cnccn1 | -8.9 | 1.09 | 6.2 | 0.938 | 0.9 | 14.0 | x
NNC(=O)c1nc[nH]c1C(=O)Nc1ccccn1 | -102.2 | 2.02* | 6.0 | 0.94 | 1.7 | -67.6 | -4.9
CCN(CC)c1ccc2cc(-c3nc4ccccc4[nH]3)c(=O)oc2c1 | 14.9 | 0.851 | -39.9 | 1.4 | 1.7 | -68.2 | x
O=C(NNC(=O)c1ccccc1Br)c1ccc2nc[nH]c2c1 | -102.7 | 2.03* | 9.7 | 0.903 | x | x | -10.5
CN(CCCC(=O)Nc1ccc(Br)cc1F)S(=O)(=O)c1ccccc1 | 22.1 | 0.779 | 2.5 | 0.975 | x | x | x
COc1ccc(O)c(/C=N/NC(=S)NCCc2ccccc2)c1 | -106.8 | 2.07* | 8.8 | 0.912 | x | x | -91.2*
O=[N+]([O-])c1ccc(O)c(/C=N/n2cnc3ccccc32)c1 | 12.7 | 0.873 | 2.9 | 0.971 | 0.9 | 8.6 | x
c1ccc(COc2ccc(Nc3ncnc4nc[nH]c34)cc2)cc1 | -144.2 | 2.44* | -9.3 | 1.09 | 1.3 | -26.0 | -22.5
CCOc1ccccc1NC(=O)COC(=O)c1cc[n+]([O-])cc1 | -4.0 | 1.04 | -4.9 | 1.05 | x | x | x
Cc1ccc(OCC(=O)OC(C)C(=O)NC2CCCCC2C)cc1C (stereo unspecified) | 15.6 | 0.844 | 0.9 | 0.991 | x | x | x
CC1(C)Oc2ccc3ccc(=O)oc3c2/C(=C/N)C1=O | -23.4 | 1.23 | 7.1 | 0.929 | 1 | 3.0 | x
CCN1CCN(CCC(=O)Nc2ccc(F)c(F)c2)CC1 | -13.9 | 1.14 | -6.0 | 1.06 | x | x | x
O=C(NCc1ccccc1)NC12CC3CC(CC(C3)C1)C2 | 5.2 | 0.948 | -9.5 | 1.09 | x | x | x
CCOP(=O)(OCC)C(NC(=O)Nc1ccc(Cl)cc1)C(N)=O (stereo unspecified) | -2.0 | 1.02 | 5.3 | 0.947 | 0.9 | 13.1 | x
CCOc1ccccc1/C=C(\C#N)C(=O)NC1CC1 | -11.4 | 1.11 | -8.1 | 1.08 | x | x | x
Cc1cccc(N(CC(N)=O)C2SC(=O)N(c3ccccc3)C2=O)c1 (stereo unspecified) | -2.6 | 1.03 | 18.4 | 0.816 | 1 | -4.3 | x
SMILES | hIAP block | hIAP act | mIAP block | mIAP act | bIAP activator | bIAP inh | hIAP act confirm
CN(C(=O)c1ccccc1)C1c2c(ccc3ccccc23)OCC1CO (stereo unspecified) | 7.2 | 0.928 | 0.9 | 0.991 | x | x | x
CCOc1cc(/C=C2/SC(=S)N(Cc3ccccc3)C2=O)ccc1O | -9.9 | 1.1 | 28.3 | 0.717 | x | x | x
CCOC(=O)c1c(C)[nH]c(C(=O)OCC(=O)N2CCN(S(=O)(=O)c3ccc(C)cc3C)CC2)c1C | -2.6 | 1.03 | 4.1 | 0.959 | x | x | x
CCc1cc2ccc(C)cc2nc1SCC(=O)N1CCN(C(=O)c2ccco2)CC1 | -105.4 | 2.05* | 9.2 | 0.908 | 0.9 | 5.8 | -36.5
C[C@H](CO)N1C[C@H](C)[C@@H](CN(C)C(=O)Nc2ccccc2)Oc2ccc(NC(=O)Nc3ccc(C(F)(F)F)cc3)cc2C1=O | 9.8 | 0.902 | -90.5 | 1.91 | x | x | x
CC(C)(C)OC(=O)N1CCC(NC(=O)c2[nH]cnc2C(=O)Nc2ccon2)CC1 | -174.5 | 2.75* | 16.6 | 0.834 | x | x | 37.0
CCOC(=O)c1ccc(Oc2cn[nH]c2-c2ccc(OCC(=O)NN)cc2O)cc1 | -136.4 | 2.36* | 6.4 | 0.936 | x | x | 3.9
CC(CC(=O)NC1CCCCC1)S(=O)(=O)c1ccc2c(c1)NC(=O)CO2 (stereo unspecified) | 7.3 | 0.927 | -2.8 | 1.03 | x | x | x
CC(NC(=O)c1ccc2nc[nH]c2c1)c1ccccc1 (stereo unspecified) | -138.6 | 2.39* | 4.4 | 0.956 | 1.1 | -10.9 | -4.5
Cc1ccc(NC(=O)C(=O)c2ccc(C)cc2)cc1 | 5.1 | 0.949 | 5.4 | 0.946 | x | x | x
Cc1ccc(-n2ncc3c(NNC(=O)c4ccco4)ncnc32)cc1Cl | -193.4 | 2.93* | 3.5 | 0.965 | x | x | -57.3
COc1ccc(O)c(CN2CCC(n3nccc3NC(=O)CCOc3ccccc3)CC2)c1 | -19.3 | 1.19 | -10.6 | 1.11 | x | x | x
Cc1nn(C(=O)CCC(=O)NCc2cccc(F)c2)c2ccccc12 | 38.6* | 0.614 | 2.4 | 0.976 | x | x | 4.5
CCc1ccc(N=C2N=C(N)c3ccccc32)cc1 | 37.6* | 0.624 | 4.0 | 0.96 | 0.9 | 8.5 | 21.2
CC(=O)NNc1ncnc2c1cnn2-c1ccccc1 | -204.5 | 3.04* | 18.8 | 0.812 | 1.4 | -44.0 | -68.9
COc1ccc(O)c(/C=N/NC(=O)c2cccc(N3CCCC3=O)c2)c1 | -104.7 | 2.05* | -9.8 | 1.1 | x | x | -1.4
Cc1cccc(CNC(=O)c2ccc3nc(Cc4ccccc4F)oc3c2)n1 | -29.3 | 1.29 | -5.8 | 1.06 | x | x | x
